# Measured values taken from ChEMBL document CHEMBL1156283, “Discovery and optimization of 2-(4-substituted-pyrrolo[2,3-b]pyridin-3-yl)methylene-4-hydroxybenzofuran-3(2H)-ones as potent and selective ATP-competitive inhibitors of the mammalian target of rapamycin (mTOR)” (Bioorg Med Chem Lett, 2010).
# How the values were obtained:
# [1] = molecular target: Serine/threonine-protein kinase mTOR (Homo sapiens, UniProt P42345); experiment: Inhibition of mTOR
# [2] = Half life in mouse microsomes in phase 1 using NADPH as a cofactor; assay type: ADME, Microsome
# Homo sapiens = species on record: Homo sapiens; experiment: Selectivity ratio of IC50 for PI3Kalpha to IC50 for mTOR
# How it was run: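 Selectivity is calculated as the IC50 against PI3K divided by the IC50 against mTOR.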
# LNCaP = experiment: Cytotoxicity against human LNCAP cells; assay type: functional, cell-based
# [3] = Half life in mouse microsomes in phase 1/2 using NADPH and UDPGA as a cofacto; assay type: ADME, Microsome
# [4] = molecular target: Phosphatidylinositol 4,5-bisphosphate 3-kinase catalytic subunit alpha isoform (Homo sapiens, UniProt P42336); experiment: Inhibition of PI3Kalpha
# [5] = molecular target: Tyrosine-protein kinase Lyn (Homo sapiens, UniProt P07948); experiment: Inhibition of LYN A
# [6] = molecular target: Glycogen synthase kinase-3 beta (Homo sapiens, UniProt P49841); experiment: Inhibition of GSK3-beta
# [7] = molecular target: Cyclin-dependent kinase 2 (Homo sapiens, UniProt P24941); experiment: Inhibition of CDK2
# [8] = molecular target: Tyrosine-protein kinase ABL1 (Homo sapiens, UniProt P00519); experiment: Inhibition of ABL1
# [9] = molecular target: Ribosomal protein S6 kinase alpha-1 (Homo sapiens, UniProt Q15418); experiment: Inhibition of RSK1
# [10] = molecular target: Glycogen synthase kinase-3 alpha (Homo sapiens, UniProt P49840); experiment: Inhibition of GSK3alpha
# [11] = molecular target: Cyclin-dependent kinase 1 (Homo sapiens, UniProt P06493); experiment: Inhibition of CDK1
# [12] = molecular target: Tyrosine-protein kinase HCK (Homo sapiens, UniProt P08631); experiment: Inhibition of HCK
# Aurora kinase B = Aurora kinase B (Homo sapiens, UniProt Q96GD4); experiment: Inhibition of Aurora B
# [13] = molecular target: Fibroblast growth factor receptor 1 (Homo sapiens, UniProt P11362)
# [14] = molecular target: MAP kinase-activated protein kinase 2 (Homo sapiens, UniProt P49137)
# [15] = molecular target: Mitogen-activated protein kinase 1 (Homo sapiens, UniProt P28482)
# Chain of Phosphatidylinositol 4,5-bisphosphate 3-kinase catalytic subunit alpha isoform (P42336 whole entry, canonical isoform): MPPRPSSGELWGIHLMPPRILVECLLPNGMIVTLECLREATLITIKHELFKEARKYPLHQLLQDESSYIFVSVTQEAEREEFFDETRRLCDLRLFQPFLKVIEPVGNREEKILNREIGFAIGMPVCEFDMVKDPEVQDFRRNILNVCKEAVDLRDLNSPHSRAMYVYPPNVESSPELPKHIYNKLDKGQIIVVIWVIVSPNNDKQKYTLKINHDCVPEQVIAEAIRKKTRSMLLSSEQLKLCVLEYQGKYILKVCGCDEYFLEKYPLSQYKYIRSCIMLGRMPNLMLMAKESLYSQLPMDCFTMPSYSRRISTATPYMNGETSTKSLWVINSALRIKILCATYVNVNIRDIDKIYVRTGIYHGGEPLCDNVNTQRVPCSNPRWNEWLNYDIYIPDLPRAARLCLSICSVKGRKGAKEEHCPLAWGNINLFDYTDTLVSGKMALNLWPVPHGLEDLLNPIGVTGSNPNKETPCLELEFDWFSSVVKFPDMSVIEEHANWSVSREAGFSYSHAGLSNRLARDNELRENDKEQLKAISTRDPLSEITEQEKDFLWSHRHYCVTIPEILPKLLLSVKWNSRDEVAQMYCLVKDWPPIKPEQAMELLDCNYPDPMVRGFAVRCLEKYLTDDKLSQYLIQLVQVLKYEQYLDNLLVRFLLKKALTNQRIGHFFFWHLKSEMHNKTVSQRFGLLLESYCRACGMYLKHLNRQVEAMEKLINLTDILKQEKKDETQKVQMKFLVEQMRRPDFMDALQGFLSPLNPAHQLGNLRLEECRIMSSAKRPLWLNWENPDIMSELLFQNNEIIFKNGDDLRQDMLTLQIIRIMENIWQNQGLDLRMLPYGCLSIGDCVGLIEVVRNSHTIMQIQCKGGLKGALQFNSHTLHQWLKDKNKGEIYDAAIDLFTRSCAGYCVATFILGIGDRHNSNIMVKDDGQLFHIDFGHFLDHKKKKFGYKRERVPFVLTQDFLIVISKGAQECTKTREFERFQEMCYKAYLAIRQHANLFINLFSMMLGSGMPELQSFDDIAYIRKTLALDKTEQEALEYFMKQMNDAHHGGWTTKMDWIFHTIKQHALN
# Chain of Tyrosine-protein kinase ABL1 (P00519 whole entry): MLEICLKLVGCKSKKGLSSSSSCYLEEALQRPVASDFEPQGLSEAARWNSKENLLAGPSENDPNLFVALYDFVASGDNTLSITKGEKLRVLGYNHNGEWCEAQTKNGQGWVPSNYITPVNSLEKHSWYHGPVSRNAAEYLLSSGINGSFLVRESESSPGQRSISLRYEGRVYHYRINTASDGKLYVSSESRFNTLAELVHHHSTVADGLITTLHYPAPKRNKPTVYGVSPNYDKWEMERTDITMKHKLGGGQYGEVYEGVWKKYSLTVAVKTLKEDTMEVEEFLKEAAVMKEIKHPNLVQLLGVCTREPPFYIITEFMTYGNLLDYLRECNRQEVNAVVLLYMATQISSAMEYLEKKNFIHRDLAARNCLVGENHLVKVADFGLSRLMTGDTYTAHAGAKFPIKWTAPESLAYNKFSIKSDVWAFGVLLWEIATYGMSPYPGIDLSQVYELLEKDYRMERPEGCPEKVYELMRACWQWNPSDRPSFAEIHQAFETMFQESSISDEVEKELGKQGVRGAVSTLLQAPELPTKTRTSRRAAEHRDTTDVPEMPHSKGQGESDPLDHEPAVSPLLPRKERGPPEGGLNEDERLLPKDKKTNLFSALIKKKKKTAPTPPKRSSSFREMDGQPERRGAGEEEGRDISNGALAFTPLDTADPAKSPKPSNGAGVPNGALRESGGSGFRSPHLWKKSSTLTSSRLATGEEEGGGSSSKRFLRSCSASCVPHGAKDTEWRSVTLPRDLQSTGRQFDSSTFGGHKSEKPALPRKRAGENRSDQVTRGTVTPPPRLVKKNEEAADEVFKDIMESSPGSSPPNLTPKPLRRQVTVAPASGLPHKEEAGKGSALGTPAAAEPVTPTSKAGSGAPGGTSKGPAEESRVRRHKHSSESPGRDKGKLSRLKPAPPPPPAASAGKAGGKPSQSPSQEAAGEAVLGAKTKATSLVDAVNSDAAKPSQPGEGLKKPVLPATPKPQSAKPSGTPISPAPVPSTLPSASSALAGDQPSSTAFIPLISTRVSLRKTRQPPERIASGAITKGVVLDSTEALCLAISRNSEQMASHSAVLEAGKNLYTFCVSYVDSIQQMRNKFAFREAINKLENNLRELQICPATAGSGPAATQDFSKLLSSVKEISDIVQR
# Chain of Ribosomal protein S6 kinase alpha-1 (Q15418 whole entry): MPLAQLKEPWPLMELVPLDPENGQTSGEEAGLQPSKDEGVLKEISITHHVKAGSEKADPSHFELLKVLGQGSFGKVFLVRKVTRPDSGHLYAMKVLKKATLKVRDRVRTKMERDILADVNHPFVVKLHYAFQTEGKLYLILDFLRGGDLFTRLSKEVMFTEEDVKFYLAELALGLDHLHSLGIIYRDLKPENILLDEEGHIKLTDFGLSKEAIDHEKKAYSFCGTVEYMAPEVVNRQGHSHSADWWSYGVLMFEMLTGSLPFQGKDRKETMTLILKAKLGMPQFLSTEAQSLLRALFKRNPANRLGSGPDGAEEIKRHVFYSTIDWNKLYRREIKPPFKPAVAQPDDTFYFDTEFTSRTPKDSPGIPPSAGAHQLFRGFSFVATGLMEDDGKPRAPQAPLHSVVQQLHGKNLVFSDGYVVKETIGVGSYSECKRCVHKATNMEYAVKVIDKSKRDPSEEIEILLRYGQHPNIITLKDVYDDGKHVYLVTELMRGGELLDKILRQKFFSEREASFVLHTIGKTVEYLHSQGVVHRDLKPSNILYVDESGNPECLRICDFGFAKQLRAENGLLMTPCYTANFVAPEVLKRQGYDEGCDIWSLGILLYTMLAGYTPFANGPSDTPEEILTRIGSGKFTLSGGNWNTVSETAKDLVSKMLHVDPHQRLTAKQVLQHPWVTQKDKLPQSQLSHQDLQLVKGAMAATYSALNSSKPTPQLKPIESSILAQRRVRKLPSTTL
# Chain of MAP kinase-activated protein kinase 2 (P49137 whole entry): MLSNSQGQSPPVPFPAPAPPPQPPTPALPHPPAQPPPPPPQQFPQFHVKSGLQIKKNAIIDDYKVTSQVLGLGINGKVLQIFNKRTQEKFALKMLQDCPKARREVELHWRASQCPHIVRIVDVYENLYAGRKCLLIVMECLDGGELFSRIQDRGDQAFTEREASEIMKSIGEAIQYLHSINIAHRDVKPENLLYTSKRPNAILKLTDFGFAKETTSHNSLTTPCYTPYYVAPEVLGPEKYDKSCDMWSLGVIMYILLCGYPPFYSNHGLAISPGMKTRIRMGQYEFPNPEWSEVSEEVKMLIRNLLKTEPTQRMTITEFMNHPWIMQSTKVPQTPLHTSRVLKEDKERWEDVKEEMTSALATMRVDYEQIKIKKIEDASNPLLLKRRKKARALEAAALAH
# Chain of Glycogen synthase kinase-3 beta (P49841 whole entry): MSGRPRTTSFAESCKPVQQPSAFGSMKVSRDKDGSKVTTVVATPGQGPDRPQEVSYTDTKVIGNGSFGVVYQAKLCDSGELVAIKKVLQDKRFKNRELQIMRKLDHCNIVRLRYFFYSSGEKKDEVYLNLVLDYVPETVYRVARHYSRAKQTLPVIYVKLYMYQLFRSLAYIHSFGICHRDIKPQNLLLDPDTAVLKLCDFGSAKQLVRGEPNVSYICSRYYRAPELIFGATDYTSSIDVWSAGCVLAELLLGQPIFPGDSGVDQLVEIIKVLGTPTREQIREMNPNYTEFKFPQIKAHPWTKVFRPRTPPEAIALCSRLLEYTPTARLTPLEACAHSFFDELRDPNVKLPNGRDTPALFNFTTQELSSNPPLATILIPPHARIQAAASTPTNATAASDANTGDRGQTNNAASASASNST
# Chain of Fibroblast growth factor receptor 1 (P11362 whole entry): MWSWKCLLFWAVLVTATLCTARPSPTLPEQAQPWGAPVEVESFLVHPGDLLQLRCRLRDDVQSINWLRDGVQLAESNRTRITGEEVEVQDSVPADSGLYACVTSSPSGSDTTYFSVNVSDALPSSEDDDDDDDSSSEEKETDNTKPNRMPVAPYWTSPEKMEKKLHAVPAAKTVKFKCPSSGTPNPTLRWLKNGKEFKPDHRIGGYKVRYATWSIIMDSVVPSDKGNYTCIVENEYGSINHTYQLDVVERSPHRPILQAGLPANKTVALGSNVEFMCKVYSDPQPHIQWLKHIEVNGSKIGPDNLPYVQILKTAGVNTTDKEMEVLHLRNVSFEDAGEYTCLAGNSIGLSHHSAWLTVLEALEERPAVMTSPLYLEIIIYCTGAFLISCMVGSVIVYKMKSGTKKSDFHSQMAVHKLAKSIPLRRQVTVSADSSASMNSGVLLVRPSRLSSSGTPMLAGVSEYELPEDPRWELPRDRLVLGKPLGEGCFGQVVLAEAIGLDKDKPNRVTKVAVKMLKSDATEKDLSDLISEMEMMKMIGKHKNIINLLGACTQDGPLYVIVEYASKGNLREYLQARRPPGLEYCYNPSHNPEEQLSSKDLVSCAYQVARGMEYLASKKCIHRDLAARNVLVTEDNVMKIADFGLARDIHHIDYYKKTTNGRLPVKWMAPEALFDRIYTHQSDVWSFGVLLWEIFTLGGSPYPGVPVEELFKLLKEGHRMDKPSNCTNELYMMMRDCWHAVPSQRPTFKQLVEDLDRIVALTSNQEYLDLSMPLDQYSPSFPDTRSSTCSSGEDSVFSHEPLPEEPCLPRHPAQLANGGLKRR
# Chain of Cyclin-dependent kinase 1 (P06493 whole entry): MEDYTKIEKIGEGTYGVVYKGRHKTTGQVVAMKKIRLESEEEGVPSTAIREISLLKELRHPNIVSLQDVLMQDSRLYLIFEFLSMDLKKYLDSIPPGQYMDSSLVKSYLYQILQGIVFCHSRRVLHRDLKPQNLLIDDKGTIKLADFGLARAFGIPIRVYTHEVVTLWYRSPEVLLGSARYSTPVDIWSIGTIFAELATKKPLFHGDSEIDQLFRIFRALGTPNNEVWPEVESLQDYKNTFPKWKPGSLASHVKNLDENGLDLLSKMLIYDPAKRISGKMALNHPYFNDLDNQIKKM
SMILES,IC50 [1],half-life [2],Ratio IC50 (Homo sapiens),half-life [3],IC50 (LNCaP),also measured
Cn1cc(/C=C2\Oc3cccc(O)c3C2=O)c2c(-c3ccc(C(=O)N4CCN(CCO)CC4)cc3)ccnc21,0.39 nM,> 30 min,256,> 30 min,1 nM,–
CN1CCN(C(=O)c2ccc(-c3ccnc4c3c(/C=C3\Oc5cccc(O)c5C3=O)cn4C)cc2)CC1,–,28 min,70,24 min,9 nM,–
Cn1cc(/C=C2\Oc3cccc(O)c3C2=O)c2c(N3C4CCC3COC4)ccnc21,–,–,9,–,2 nM,–
Cn1cc(/C=C2\Oc3cccc(O)c3C2=O)c2c(N3CCC(C(=O)N4CC5CCC(C4)O5)CC3)ccnc21,–,> 30 min,26,16 min,1 nM,IC50 [4]: 52 nM
CN(C)C(=O)c1ccccc1-c1ccnc2c1c(/C=C1\Oc3cccc(O)c3C1=O)cn2C,–,–,32.8,–,> 60000 nM,–
Cn1cc(/C=C2\Oc3cc(O)cc(O)c3C2=O)c2cccnc21,42 nM,–,1.7,–,6500 nM,IC50 [4]: 77 nM
Cn1cc(/C=C2\Oc3cccc(O)c3C2=O)c2c(-c3ccc(C(=O)N4CC5CCC(C4)O5)cc3)ccnc21,0.56 nM,6 min,103,2 min,8 nM,–
CCn1cc(/C=C2\Oc3cccc(O)c3C2=O)c2c(-c3ccc(C(=O)N4CCN(CCO)CC4)cc3)ccnc21,–,–,98,–,4 nM,IC50 [4]: 455 nM
Cn1cc(/C=C2\Oc3cc(O)ccc3C2=O)c2c(-c3ccccc3)ccnc21,–,–,11,–,1800 nM,–
Cn1cc(/C=C2\Oc3cccc(O)c3C2=O)c2c(-c3ccccc3)ccnc21,3.45 nM,22 min,25.8,–,–,–
CN(C)C(=O)c1cccc(-c2ccnc3c2c(/C=C2\Oc4cccc(O)c4C2=O)cn3C)c1,–,–,20.5,–,600 nM,–
Cn1cc(/C=C2\Oc3cccc(O)c3C2=O)c2c(-c3ccc(C(=O)NCCO)cc3)ccnc21,–,–,–,–,–,IC50 [5]: 27700 nM; IC50 [6]: 5900 nM; IC50 [7]: 35500 nM; IC50 [8]: 9700 nM; IC50 [9]: 45900 nM; IC50 [10]: 10600 nM; IC50 [11]: 39200 nM; IC50 [12]: 27100 nM; IC50 (Aurora kinase B): 22200 nM; IC50 [13]: 50 nM; IC50 [14]: 6.5 nM; IC50 [15]: 50 nM
CN1CCN(C(=O)C2CCN(c3ccnc4c3c(/C=C3\Oc5cccc(O)c5C3=O)cn4C)CC2)CC1,–,> 30 min,12,> 30 min,< 1 nM,–
Cn1cc(/C=C2\Oc3cc(O)cc(O)c3C2=O)c2c(-c3ccccc3)ccnc21,0.46 nM,20 min,137,2 min,77 nM,–
Cn1cc(/C=C2\Oc3cc(O)cc(O)c3C2=O)c2c(-c3ccccc3)cccc21,–,–,–,–,1400 nM,IC50 [4]: 1480 nM
CN(C)C(=O)c1ccc(-c2ccnc3c2c(/C=C2\Oc4cccc(O)c4C2=O)cn3C)cc1,0.55 nM,–,65,–,4 nM,–
Cn1cc(/C=C2\Oc3cccc(O)c3C2=O)c2c(N3CCC(C(=O)N4CCN(CCO)CC4)CC3)ccnc21,1.85 nM,> 30 min,13,14 min,1 nM,IC50 [4]: 25 nM

# More lines, main results first:
IC50 [1],half-life [2],Ratio IC50 (Homo sapiens),half-life [3],SMILES,IC50 (LNCaP),also measured
–,–,9,–,Cn1cc(/C=C2\Oc3cccc(O)c3C2=O)c2c(N3CCC(CN)CC3)ccnc21,75 nM,–
–,> 30 min,45,> 30 min,Cn1cc(/C=C2\Oc3cccc(O)c3C2=O)c2c(N3CCC(C(=O)N4CCOCC4)CC3)ccnc21,< 1 nM,–
0.72 nM,–,41,–,Cn1cc(/C=C2\Oc3cccc(O)c3C2=O)c2c(N3CCC(C(N)=O)CC3)ccnc21,10 nM,–
0.38 nM,–,274,–,Cn1cc(/C=C2\Oc3cccc(O)c3C2=O)c2c(N3CC4CCC(C3)O4)ccnc21,2 nM,–
–,–,6,–,Cn1cc(/C=C2\Oc3cccc(O)c3C2=O)c2c(N3CCC(N)CC3)ccnc21,240 nM,–
–,–,24,–,Cn1cc(/C=C2\Oc3cccc(O)c3C2=O)c2c(N3CCOCC3)ccnc21,5 nM,–
–,–,46,–,CN1CCN(c2ccnc3c2c(/C=C2\Oc4cc(O)cc(O)c4C2=O)cn3C)CC1,110 nM,IC50 [4]: 43 nM
2.75 nM,–,63,–,CN1CCN(c2ccnc3c2c(/C=C2\Oc4cccc(O)c4C2=O)cn3C)CC1,3 nM,–
–,> 30 min,97,10 min,Cn1cc(/C=C2\Oc3cccc(O)c3C2=O)c2c(-c3ccc(C(=O)N4CCOCC4)cc3)ccnc21,1 nM,–
0.67 nM,> 30 min,46,20 min,CN(C)C(=O)C1CCN(c2ccnc3c2c(/C=C2\Oc4cccc(O)c4C2=O)cn3C)CC1,1 nM,IC50 [4]: 30 nM
